According to ChEMBL document CHEMBL1155615, “Bioactive saponins from Swartzia schomburgkii from the suriname rainforest” (J Nat Prod, 2000):
Converted amounts (≈) assume the structure as drawn.

Experiments:
[1] = test system: Saccharomyces cerevisiae; experiment: Antimicrobial activity against Saccharomyces cerevisiae I138; type: functional
[2] = test system: Saccharomyces cerevisiae; experiment: Antimicrobial activity against Saccharomyces cerevisiae J140; type: functional
[3] = test system: M109; experiment: Cytotoxicity against mouse M109 cells; type: functional, cell-based
Summary of the method: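 In vitro antitumor cytotoxicity assay using the murine Madison lung carcinoma line M-109.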

[4] = test system: Saccharomyces cerevisiae; experiment: Antimicrobial activity against Saccharomyces cerevisiae I353; type: functional

CC1(C)CC[C@]2(C(=O)O)CC[C@]3(C)C(=CC[C@@H]4[C@@]5(C)CC[C@H](O[C@@H]6O[C@H](CO)[C@@H](O)[C@H](O[C@@H]7O[C@H](CO)[C@@H](O)[C@H](O)[C@H]7O)[C@H]6O)[C@@](C)(CO)[C@@H]5CC[C@]43C)[C@@H]2C1
IC12 [1]: 400 µg/mL
IC12 [2]: 600 µg/mL
IC50 [3]: 15.5 µg/mL (≈ 19.4 µM)
IC12 [4]: 1000 µg/mL

CC1(C)CC[C@]2(C(=O)O)CC[C@]3(C)C(=CC[C@@H]4[C@@]5(C)CC[C@H](O[C@@H]6O[C@H](CO)[C@@H](O)[C@H](O)[C@H]6O[C@@H]6O[C@H](CO)[C@@H](O)[C@H](O)[C@H]6O)C(C)(C)[C@@H]5CC[C@]43C)[C@@H]2C1 [ACUTOSIDE A]
IC12 [1]: 75 µg/mL
IC12 [2]: 130 µg/mL
IC50 [3]: 28.7 µg/mL (≈ 36.7 µM)
IC12 [4]: 110 µg/mL

CC1(C)CC[C@]2(C(=O)O)CC[C@]3(C)C(=CC[C@@H]4[C@@]5(C)CC[C@H](O[C@@H]6O[C@H](CO)[C@@H](O)[C@H](O[C@@H]7O[C@H](CO)[C@@H](O)[C@H](O)[C@H]7O)[C@H]6O[C@@H]6O[C@H](CO)[C@@H](O)[C@H](O)[C@H]6O)C(C)(C)[C@@H]5CC[C@]43C)[C@@H]2C1 [ANCHUSOSID 2]
IC12 [1]: 120 µg/mL
IC12 [2]: 200 µg/mL
IC12 [4]: 270 µg/mL

CC1(C)CC[C@]2(C(=O)O)CC[C@]3(C)C(=CC[C@@H]4[C@@]5(C)CC[C@H](O[C@@H]6O[C@H](CO)[C@@H](O)[C@H](O)[C@H]6O)[C@@](C)(CO)[C@@H]5CC[C@]43C)[C@@H]2C1 [Hederagenin-3-O-beta-D-glucopyranoside]
IC12 [1]: 125 µg/mL
IC12 [2]: 200 µg/mL
IC12 [4]: 280 µg/mL

CC1(C)CC[C@]2(C(=O)O)CC[C@]3(C)C(=CC[C@@H]4[C@@]5(C)CC[C@H](O[C@@H]6O[C@H](CO)[C@@H](O)[C@H](O[C@@H]7O[C@H](CO)[C@@H](O)[C@H](O)[C@H]7O)[C@H]6O[C@@H]6OC[C@@H](O)[C@H](O)[C@H]6O)C(C)(C)[C@@H]5CC[C@]43C)[C@@H]2C1 [SWARTZIATRIOSIDE]
IC12 [1]: 120 µg/mL
IC12 [2]: 260 µg/mL
IC50 [3]: 24.3 µg/mL (≈ 26.6 µM)
IC12 [4]: 430 µg/mL
